Shown are actives, neighbours in structure and some others; about 3.7% of the full set was active somewhere.
KCNK3 inh – human KCNK3 channel inhibition, primary screen; O14649; CHO-KCNK3 thallium flux, FluxOR fluorescence; active compounds read low; B-score at 10 µM; actives 0.84% (n = 340,000); AID 602410;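 active = B-score under library mean minus 4 SD, starting fluorescence ratio at most library mean plus 5 SD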;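 also: more negative B-score means stronger inhibition of thallium flux through KCNK3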
KCNQ1 act – human KCNQ1 channel potentiation or activation. CHO-K1 KCNQ1, thallium flux FluxOR fluorescence; active compounds read high. B-score at 10 µM. actives 0.35% (n = 310,000). AID 2648;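 active = fluorescence ratio B-score, a plate-corrected score, at least three library SD, with initial intensity B-score within 5 SD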
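Assay system: CHO-K1 cells stably expressing KCNQ1. Medium: assay buffer for compound exposure, DMSO matched across wells. Timing: 37 °C overnight plating, 90-min dark dye load, 20-min compound pretreatment. Signal: kinetic FluxOR fluorescence, 10 s baseline plus 110 s post-stimulus.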
hERG rescue – compounds protecting human hERG from proarrhythmic drug block; CHO-hERG, FluxOR thallium flux, dofetilide IC70 present; activation (rescue from dofetilide block), less the hit threshold, % at 10 µM; Q12809; actives 0.51% (n = 310,000);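 active = activation above the mean of controls blocked by dofetilide plus 5 SD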;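 also: thallium influx through hERG after potassium depolarization seen as dye fluorescence rise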
KCNK9 inh – blocks the human KCNK9 two-pore domain potassium channel. HEK293 KCNK9, FluxOR thallium flux fluorescence; active compounds read low. B-score at 10 µM. actives 1.2% (n = 310,000);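 active = ratio B-score over 3 SD below the library mean, with starting fluorescence within 5 SD of its mean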;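 also: negative B-score means less thallium flux so channel inhibition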
Target sequence (Q9NPC2 whole entry, looked up, the tested form may be a part): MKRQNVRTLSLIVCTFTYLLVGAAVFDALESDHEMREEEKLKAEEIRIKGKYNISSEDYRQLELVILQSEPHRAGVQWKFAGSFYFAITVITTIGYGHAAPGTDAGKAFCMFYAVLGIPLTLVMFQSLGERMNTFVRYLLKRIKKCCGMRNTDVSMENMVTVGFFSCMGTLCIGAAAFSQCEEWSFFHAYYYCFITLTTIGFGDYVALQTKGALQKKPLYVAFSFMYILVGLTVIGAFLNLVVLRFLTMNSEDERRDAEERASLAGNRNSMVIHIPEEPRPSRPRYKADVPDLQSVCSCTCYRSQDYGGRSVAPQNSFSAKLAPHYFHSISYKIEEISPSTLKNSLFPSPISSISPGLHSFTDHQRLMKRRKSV
Kir21 inh – Kir2.1 (mouse) channel inhibition | P35561 | HEK293-Kir2.1, FluxOR thallium flux fluorescence; active compounds read low | B-score at 10 µM | actives 0.85% (n = 310,000);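 active = fluorescence ratio B-score at or below minus 3 SD of library scores, with starting-brightness B-score within 2 SD, cut at about -4.2 in these data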;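 also: channel flux triggered by added potassium and thallium sulfate stimulus; B-score of peak minus minimum fluorescence over baseline after thallium stimulus; more negative B-score means stronger Kir2.1 block with less thallium influx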
KCNQ1 block – blocks the human KCNQ1 potassium channel; P51787; CHO-K1 KCNQ1, FluxOR thallium flux fluorescence; active compounds read high; B-score at 10 µM; actives 1.3% (n = 310,000);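 active = compounds whose thallium flux B-score, printed positive for inhibition, exceeds three library SD while starting fluorescence stays within three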;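 also: channel opened by potassium depolarization with thallium stimulus after 20 min compound exposure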
Starred values were filed as active, the others as inactive; i = inactive; / = no result shown.

SMILES	KCNK3 inh	KCNQ1 act	hERG rescue	KCNK9 inh	Kir21 inh	KCNQ1 block
Cc1ccc(NC(=O)COc2ccccc2C(=O)NCc2ccccc2)cc1	i	/	/	/	/	/
COc1cc(CCC(=O)OCC(=O)NCc2ccc(Cl)cc2)cc(OC)c1OC	i	i	-4	i	-4.4*	i
CC(Oc1ccc(Cl)cc1Cl)C(=O)Nc1ccc2oc(-c3ccncc3)nc2c1 (centres undefined)	-10*	i	-15	i	-0.44	i
CSC(=S)N/N=C/c1ccc(N(C)C)cc1	i	9*	-11	i	1.1	i
CC(=O)N(CCC(Cc1ccccc1)c1ccc2c(c1)OCO2)Cc1ccc(Cl)cc1 (centres undefined)	-8.9*	i	0	-7.3*	-3.8	11*
COc1ccc(CN2CCCC(C(=O)c3cccc(C(F)(F)F)c3)C2)cc1O (centres undefined)	i	i	-23	i	-12*	i
COc1cccc(-c2cc(C(F)(F)F)nc(N3CCC(C)CC3)n2)c1	i	i	5.1*	i	0.77	i
COc1ccccc1N1CCN(Cc2c[nH]c3ccccc23)CC1	i	i	-1	i	-0.61	i
CCCCn1c(SCC(=O)N(CC)C2CCS(=O)(=O)C2)nc2cc(S(N)(=O)=O)ccc21 (centres undefined)	i	i	-13	i	0.18	i
COc1cccc(CN2CCN(Cc3cc4ccccc4[nH]3)CC2CCO)c1 (centres undefined)	i	13*	-10	i	-1.7	i
CCCCC(CC)C(=O)Nc1ccc(Nc2ccccc2)cc1 (centres undefined)	i	i	0	-6.7*	0.2	i
CC(C)(C)C1CCC(=O)N(CCC#N)CC1 (centres undefined)	i	i	-4	i	-1.1	i
CC1CC(C)CN(C(=O)c2cccc(N3C(=O)c4ccccc4C3=O)c2)C1 (centres undefined)	i	/	/	/	/	/
C=CCNCCOc1ccccc1-c1ccccc1	i	i	-3	i	-1.3	i
O=C(NCC1CCCCC1)c1ccc(F)cc1Cl	i	i	-2	i	-1	i
O=C(Nn1c(O)c(C=C2N=c3ccccc3=N2)sc1=S)c1cccc(Cl)c1	i	i	12*	i	-0.53	i
COC(CNC(=O)c1cccc(-n2c(=S)[nH]c3cc(Cl)ccc3c2=O)c1)OC	i	i	-11	i	0.67	i
CN(CCCNC(=O)CCC(=O)N1CCOc2ccc(Cl)cc21)Cc1ccccc1	i	i	-8	i	-0.94	i
Cc1cccc2sc(N(CCCN(C)C)C(=O)c3ccc(Cl)s3)nc12	i	i	-20	i	-5.4*	i
Oc1c(Br)cc(Br)cc1CNc1cccc2cccnc12	i	i	1	i	1.3	i
COc1ccc(-n2c(SC(C)C(=O)Nc3ccc(NC(C)=O)cc3)nc3ccccc3c2=O)cc1OC (centres undefined)	i	i	-1	i	0.93	i
CCc1ccc(CN(C)CC(O)COc2cccc3ccccc23)cc1 (centres undefined)	i	i	-15	i	-16*	i
CC(C)N1CCc2c(sc(NC(=O)c3cc(-c4cccs4)nc4ccccc34)c2C(N)=O)C1	i	i	-47	-6.9*	-1.1	i
COc1ccccc1N(C)S(=O)(=O)c1ccc(C(=O)NCC2CCCCC2)cc1	i	/	/	/	/	/
COc1ccc(CN(C)S(=O)(=O)c2nnc(NC(=O)c3ccccc3)s2)cc1OC	i	i	-6	i	-0.39	i
N#Cc1ccc(OCC(=O)N(C2CCCCC2)C2CCS(=O)(=O)C2)cc1 (centres undefined)	i	/	/	/	/	/
O=C(NC(=S)Nc1ccccc1N1CCCC1)c1ccc(-c2cccc([N+](=O)[O-])c2)o1	i	8*	-1	i	0.47	i
CSCCNC(C)=O	/	i	5.5*	i	0.3	i
CC(C)CCC(CCNCc1ccccn1)c1ccc2c(c1)OCO2 (centres undefined)	i	i	-16	i	-7.2*	i
